# Screening results: PubChem, several laboratories
# Shown are actives, neighbours in structure and some others; about 4.3% of the full set was active somewhere.
# MC4R barr agon: agonists of human melanocortin 4 receptor (MC4R) beta-arrestin. 360,000 tested, 0.98% active. P32245. U2OS MC4R beta-arrestin complementation, luminescence; percent of melanotan II response, DMSO zero. activation, % at 8.9 µM. AID 540308;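 active = activation above a per-plate cutoff, the mean activation of sample wells on that plate plus 3 SD, cut at about 8% in these data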
# TAAR1 antag: human TAAR1 antagonism; CHO RD-HGA16 TAAR1, Fluo-8 calcium fluorescence, antagonist; inhibition, % at 3 µM; 360,000 tested, 1.5% active; AID 624466;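 active = inhibition above a per-plate cutoff, the mean inhibition of test compounds on that plate plus 3 SD, cut at about 49% in these data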;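 note: 0% = DMSO plus EC80 beta-PEA response and 100% = DMSO alone without agonist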
#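 Assay system: RD-HGA16 CHO cells with stable hTAAR1 and Gα16 / Reagent: EC80 β-phenethylamine stimulus / Doses: 3 µM, single point / Timing: dye loading 75 min at 37 °C, then 30 min room temperature / Measured by: Fluo-8 intracellular calcium dye fluorescence, real-time kinetic reads / Controls: vehicle wells and EC80 agonist wells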
# TAAR1 ag: human TAAR1 agonism. Q96RJ0. CHO RD-HGA16 TAAR1, Fluo-8 calcium fluorescence; vehicle wells 0%, saturating PEA agonist 100%. activation, % at 3 µM. 360,000 tested, 0.99% active;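 active = activation above the mean activation of all test compounds in the run plus 3 SD, cut at about 38% in these data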
#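 System: CHO-derived RD-HGA16 cells with stable Gα16 and human TAAR1 / Times: 17-24 h plating, Fluo-8 75 min 37 °C, 30 min RT / Technique: calcium-sensitive Fluo-8 signal, excitation 470-495, emission 515-575 nm / Measure: % activation relative to PEA EC100 response / Benchmarks: DMSO and PEA EC100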
# B2AR ag: human beta-2 adrenergic receptor agonism by FAP | P07550 | Am2.2-beta2AR cells, FAP receptor internalization, flow cytometry | response, % (test concentration not listed) | 340,000 tested, 0.43% active;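 active = response above a set limit, near 3 SD of response in nonfluorescent compounds, cut at about 42% in these data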
# HTR2A ag: agonists of mouse serotonin 5-HT2A receptor (HTR2A); 360,000 tested, 0.66% active; activation, % at 7.6 µM; P35363; CHO-K1 mHTR2A beta-arrestin complementation, luminescence; percent of 30 µM serotonin response;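 active = activation above a run cutoff, the mean activation of all tested compounds plus 3 SD, cut at about 14% in these data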;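 note: 0% = plate median of compound wells and 100% = 30 µM serotonin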
# Target sequence (P35363 whole entry, looked up): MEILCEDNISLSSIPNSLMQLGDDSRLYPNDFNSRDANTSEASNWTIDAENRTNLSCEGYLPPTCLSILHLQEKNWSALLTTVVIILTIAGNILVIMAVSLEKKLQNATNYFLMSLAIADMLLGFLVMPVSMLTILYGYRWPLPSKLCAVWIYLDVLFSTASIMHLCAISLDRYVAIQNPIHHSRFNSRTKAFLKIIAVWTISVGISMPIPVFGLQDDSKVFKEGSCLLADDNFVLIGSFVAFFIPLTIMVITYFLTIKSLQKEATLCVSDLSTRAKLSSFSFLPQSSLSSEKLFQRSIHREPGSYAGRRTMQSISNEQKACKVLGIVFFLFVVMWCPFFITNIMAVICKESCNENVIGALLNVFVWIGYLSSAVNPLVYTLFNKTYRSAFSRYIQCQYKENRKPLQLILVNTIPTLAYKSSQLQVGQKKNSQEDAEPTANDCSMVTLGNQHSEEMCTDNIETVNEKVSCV
# MC4R antag cAMP: human MC4R antagonism in cAMP assay; P32245; MC4R-expressing cells, MTII-stimulated cAMP, LANCE TR-FRET; inhibition, % at 6.5 µM; 360,000 tested, 0.48% active; AID 540295;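 active = inhibition above its plate's cutoff, the mean of tested wells on that plate plus 3 SD, cut at about 29% in these data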;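 note: 0% = Melanotan II alone and 100% = Melanotan II plus saturating MCL0020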
#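 material = U2OS cells stably expressing human melanocortin 4 receptor (MC4R) | also added = Melanotan II challenge | dosing = single nominal compound dose of 6.5 µM | detection = TR-FRET with Eu-cAMP and labeled anti-cAMP, 671 nm | replication = singlicate | timing = compound 30 min, challenge 1 h, detection 1 h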
# Active calls of the source: *; . = no result shown.
SMILES,MC4R barr agon,TAAR1 antag,TAAR1 ag,B2AR ag,HTR2A ag,MC4R antag cAMP
Oc1ccccc1-[n+]1c(-c2ccccc2)cc(-c2ccccc2)cc1-c1ccccc1,0.5,50.8*,7.7,-10.5,-4.9,6.1
CC1=CC(C)CC(C)OC(=O)CC(c2ccc(O)cc2)NC(=O)C(Cc2c(Br)[nH]c3ccccc23)N(C)C(=O)C(C)NC(=O)C(C)C1 (stereo unspecified),-0.9,0.7,1.0,49.8*,7.4,-0.8
CC(N)C(=O)NC1C2C(=C(O)CC(O)C2O)C(=O)OC1(C)C(Cl)Cl (stereo unspecified),-1.1,8.2,1.9,18.9,1.6,5.7
O=C1NC(=O)N(c2ccc3c(c2)OCO3)C(=O)/C1=C/c1cccs1,-2.9,-12.5,13.3,44.5*,-3.0,17.9
CC12CCC(O)CC1CCC1C2CCC2(C)C(C3=CC(=O)OC3)CCC12O (stereo unspecified),28.1*,0.4,2.7,10.0,-0.3,0.1
CN1CC(C#N)C2(O)c3ccccc3CCC2C1 (stereo unspecified),-0.8,-11.6,2.5,-17.0,6.5,0.5
CC(C)=CCc1c(O)cc2c(c1O)C(=O)CC(c1ccc(O)cc1)O2 (stereo unspecified),1.3,19.2,41.9*,2.7,3.2,12.1
COc1cc(C2c3cc4c(cc3CC3COC(=O)C32)OCO4)cc(OC)c1OC (stereo unspecified),0.4,-12.4,-0.2,20.4,0.6,-26.6
N#Cc1c(/N=C/c2c(O)n(Cc3ccco3)c(=O)[nH]c2=O)sc2c1CCCC2,1.1,-7.8,3.0,8.0,18.5*,1.2
C=C1C(=O)OC2CC(C)C3C=CC(=O)C3(C)C(O)C12 (stereo unspecified),-1.5,.,.,21.6,0.5,-11.0
CC(=O)OC1(c2ccccc2)CCN(C2CCCCC2)CC1C (stereo unspecified),1.7,-22.5,0.1,1.0,4.3,1.1
COc1ccc(/C=N\N=C(N)N)cc1,-1.1,4.7,21.2,-9.7,-3.4,13.9
Fc1ccc2nc(-c3ccc(CN4CCC(n5nnc6ccccc65)CC4)cc3)c(-c3ccccc3)nc2c1,.,45.0,-0.8,.,.,.
NC(N)=N/N=C/c1ccc(N(c2ccccc2)c2ccccc2)cc1,3.8,12.2,77.2*,38.1,-4.6,9.8
CCN(CC)c1ccc(CNCCc2ccccc2F)cc1,-2.4,-3.6,39.8*,-4.0,6.0,-6.2
O=C1NC(=O)N(c2ccc3c(c2)OCO3)C(=O)/C1=C/c1ccsc1,2.3,6.2,10.5,15.2,2.9,3.0
CCOC(=O)C1(c2ccccc2)CCN(CCC(=O)Nc2cccc(Br)c2)CC1,1.0,50.1*,17.2,19.2,-15.4,6.7
C=C(C)C(Cc1c(OC)ccc(C(=O)/C=C/c2ccc(O)cc2)c1O)OO (stereo unspecified),0.3,53.7*,7.0,9.9,-2.2,3.9
COc1ccc(-c2n(-c3ccccn3)c3ccccc3[n+]2-c2ccccn2)cc1,-1.1,-30.5,2.0,3.9,0.3,8.3
CCOC(=O)C1(c2ccccc2)CCN(CCC(=O)Nc2ccc(OC)cc2)CC1,-1.1,-15.6,4.6,.,-0.3,0.2
O[C@H]1C2CCC1C(N1CCCCC1)CC2 (stereo partly specified),-2.2,-9.5,-0.3,7.0,5.3,9.9
COc1ccc(OC(=O)N(C)C[C@H]2OCc3cnnn3CCCC(=O)N([C@@H](C)CO)C[C@@H]2C)cc1,.,-18.7,2.7,.,.,.
Cc1cc([N+](=O)[O-])c(Cl)cc1NC(=O)C(C)C,-0.3,-5.1,0.5,-2.2,0.7,11.2
COC(=O)C1CC(OC(C)=O)C(=O)[C@H]2C1(C)CC[C@H]1C(=O)OC(c3ccoc3)CC12C (stereo partly specified),.,14.0,0.2,.,.,.
CNCC(O)c1cccc(OC(=O)c2ccccc2C)c1 (stereo unspecified),0.1,-3.9,11.6,-7.0,-1.6,-1.6
SMILES,MC4R barr agon,TAAR1 antag,TAAR1 ag,B2AR ag,HTR2A ag,MC4R antag cAMP
CC1Oc2cc3c(-c4c(O)cc(O)c5c(O)c6c(cc45)OC(C)C(C)C6=O)c(O)cc(O)c3c(O)c2C(=O)C1C (stereo unspecified),9.7*,.,.,1.3,-4.2,20.0
CNc1cc(Cl)c2nonc2c1[N+](=O)[O-],-2.5,15.3,3.5,106.0*,-9.1,-33.4
O=P(Nc1ccccc1)(Nc1ccccc1)Oc1cccc(Cl)c1,2.7,52.3*,13.7,-0.9,0.9,0.6
CCC(=Nc1ccc2c(c1)CCC2)c1c(O)n(-c2ccc(OC)cc2)c(=O)[nH]c1=O,2.6,-50.8,3.9,4.7,8.2,3.8
CC(=O)OC1CCC2(C)C(CC(=O)C3C2CCC2(C)C(OC(C)=O)CCC32)C1 (stereo unspecified),-0.3,-1.7,2.6,28.1,-2.7,4.5
O=C1NC(=O)C(=Cc2ccc(-c3ccc(S(=O)(=O)N4CCOCC4)cc3)o2)C(=O)N1,-2.2,-1.8,8.5,-2.2,-1.4,35.9*
COc1ccccc1Cn1c(SCC#N)nc2cc(C(=O)N3CCC4(CC3)OCCO4)ccc2c1=O,-1.2,-21.6,3.1,-9.9,-5.3,3.8
CNCC(O)c1cc(OCc2ccccc2)c(OCc2ccccc2)cc1F (stereo unspecified),2.2,15.1,45.3*,36.4,-3.6,6.2
Cc1cccc(N=Nc2ccc(N(C)C)cc2)c1,-0.2,-12.2,-0.5,0.0,0.6,16.9
Cc1cc(NC(=O)CCl)no1,-0.8,-27.5,2.6,-2.5,6.0,2.5
Cc1ccc(/C=C2\C(=O)NC(=O)N(Cc3ccccc3Cl)C2=O)o1,-2.0,-5.5,13.9,59.2*,2.4,28.4
Cc1ccccc1-[n+]1c(-c2ccccc2)cc(-c2ccccc2)cc1-c1ccccc1,1.0,37.5,9.2,-3.0,0.3,2.4
CC12CCC(O)CC1CCC1C2CCC2(C)C(C3=CC(=O)OC3)C(O)CC12O (stereo unspecified),12.7*,-19.9,1.4,-2.2,4.9,2.3
COc1cc(C2c3cc4c(c(O)c3CC3COC(=O)C32)OCO4)cc(OC)c1OC (stereo unspecified),-0.7,49.6*,15.4,9.8,-4.6,-22.7
C=C1C(=O)O[C@@H]2C[C@@H](C)[C@@H]3C4OC4C(=O)[C@@]3(C)[C@@H](O)[C@H]12 (stereo partly specified),-0.2,5.4,5.3,43.3*,-10.1,-13.2
CCN1/C(=C/C=C/C2=[N+](CC)c3ccccc3C2(C)C)C(C)(C)c2ccccc21,-2.6,105.6*,263.0*,.,-12.0,-15.8
